Test results published in PMC4934660 (Investigational new drugs, 2014).

Legend:
HUVEC cells = assay: Endothelial tube formation assay; format: cell-based; details: single experiment, preliminary, data not shown
TLR-3 = assay: Intracellular staining, TLR-3 in AsPC-1; format: cell-based, human; details: 2.4 μM, 6 hours, flow cytometry, average of 3 experiments, vs vehicle
A549 NFκB-luc cell line = assay: Cytotoxicity in A549/NFκB-luc reporter cell line; format: cell-based; details: 6 hours treatment
In short: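 A549 cells stably carrying an NFκB-driven luciferase reporter, kept in DMEM with 10% FBS, penicillin/streptomycin and 100 μg/mL hygromycin B. Plated at 5 x 10^4 cells/well and allowed to adhere. Given 100 ng/ml TNF-α plus test compound (serial dilutions 0.00013–5 μg/mL) or vehicle for 6 h. Detergent-lysed; lysate equilibrated 30 min with ethidium bromide; fluorescence read at ex 340/em 590 nm.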

IL-8 = IL-8 ELISA, AsPC-1; format: cell-based, human; details: 2.4 μg/mL, 6 hours, compared to controls, significant, average of 3 experiments
TLR-1 = assay: Intracellular staining, TLR-1 in AsPC-1; format: cell-based, human; details: 2.4 μM, 6 hours, flow cytometry, average of 3 experiments, vs vehicle
[1] = test system: TNF-related apoptosis-inducing ligand (TRAIL); assay: Intracellular staining, TRAIL in AsPC-1; format: cell-based, human; details: 2.4 μM, 6 hours, flow cytometry, average of 3 experiments, vs vehicle
IRAK = assay: Intracellular staining, IRAK in AsPC-1; format: cell-based, human; details: 2.4 μM, 6 hours, flow cytometry, average of 3 experiments, vs vehicle
IKKα = assay: Intracellular staining, IKKα in AsPC-1; format: cell-based, human; details: 2.4 μM, 6 hours, flow cytometry, average of 3 experiments, vs vehicle
TNFAIP3 = assay: Intracellular staining, TNFAIP3 in AsPC-1; format: cell-based, human; details: 2.4 μM, 6 hours, flow cytometry, average of 3 experiments, vs vehicle
[2] = test system: phosphorylated (active) NFκB p65 (pS529); assay: Intracellular staining, phosphorylated NFκB p65; format: cell-based, human; details: AsPC-1; 2.4 μg/mL; 6 hours; flow cytometry; vs vehicle control; average of 3 experiments; student's T test
In short: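 AsPC-1 cells were treated 6 h with 2.4 μg/mL test compound or vehicle control. After trypsinization, 4% paraformaldehyde fixation and ice-cold ethanol permeabilization, cells were stained directly 1 h RT with PE-conjugated mouse anti-NFκB p65 (pS529) or mouse IgG isotype; no secondary. Gates were set against the isotype. Flow cytometry, 20,000 events; Student's t test vs vehicle, mean of 3 experiments.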

PANC-1 = assay: TUNEL, PANC-1; format: cell-based, human; details: 2.4 μg/mL, 24 hours (method), flow cytometry, average of 3 experiments
In short: (§1)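 Cells (BxPC-3 and PANC-1 in complete RPMI with 10% FBS; MIA PaCa-2 in DMEM with 5% horse serum plus 10% FBS) were seeded at 500,000 per 6-well well and adhered overnight. They received 2.4 μg/mL test compound or vehicle for 24 h, then were trypsinized, fixed (4% paraformaldehyde) and ethanol-permeabilized. TdT/fluorescein-12-dUTP labelling ran 60 min at 37°C, stopped with 20mM EDTA. Flow cytometry, 20,000 events; Student's t test vs vehicle.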

[3] = test system: phosphorylated Akt Ser 473; assay: Intracellular staining, phosphorylated AKT in AsPC-1; format: cell-based, human; details: 2.4 μM, 6 hours, flow cytometry, average of 3 experiments, not statistically significant (student's T test)
In short: (§2)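 AsPC-1 cells (complete RPMI, 10% FBS, 37°C, 5% CO2) were exposed 6 h to test compound or vehicle control. They were trypsinized, fixed in 4% paraformaldehyde and permeabilized with ice-cold ethanol. Unconjugated primary antibody to the phospho-epitope (or rabbit IgG isotype) was applied 1 h RT, then PE-conjugated secondary 30 min RT. Flow cytometry, 20,000 events; Student's t test vs vehicle on the mean of 3 experiments.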

phosphorylated Jun Ser73 = assay: Intracellular staining, phosphorylated Jun in AsPC-1; format: cell-based, human; details: 2.4 μM, 6 hours, flow cytometry, average of 3 experiments, vs vehicle
[4] = test system: phosphorylated cyclin D1 Thr 286; assay: Intracellular staining, phosphorylated cyclin D1 in AsPC-1; format: cell-based, human; details: 2.4 μM, 6 hours, flow cytometry, average of 3 experiments, not statistically significant (student's T test)
In short: as §2

phosphorylated Elk = assay: Intracellular staining, phosphorylated Elk in AsPC-1; format: cell-based, human; details: 2.4 μM, 6 hours, flow cytometry, average of 3 experiments, vs vehicle
BxPC-3 = assay: TUNEL, BxPC-3; format: cell-based, human; details: 2.4 μg/mL, 24 hours (method), flow cytometry, average of 3 experiments
In short: as §1

[5] = test system: phosphorylated Fos Ser 32; assay: Intracellular staining, phosphorylated Fos in AsPC-1; format: cell-based, human; details: 2.4 μM, 6 hours, flow cytometry, average of 3 experiments, vs vehicle
MIA PaCa2 = assay: TUNEL, MIA PaCa-2; format: cell-based, human; details: 2.4 μg/mL, 24 hours (method), flow cytometry, average of 3 experiments
In short: as §1

[6] = test system: phosphorylated GSK3β Ser9; assay: Intracellular staining, phosphorylated GSK3β in AsPC-1; format: cell-based, human; details: 2.4 μM, 6 hours, flow cytometry, average of 3 experiments, not statistically significant (student's T test)
In short: as §2

MIA PaCa-2 = assay: Markers of apoptosis; format: cell-based, human; details: 2.4 μg/mL, with the assays used
In short: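 Caspase-3/7 luminescence. MIA PaCa-2 cells in DMEM with 5% horse serum and 10% FBS. 10,000 cells/well, adhered overnight, then given 2.4 μg/mL test compound or vehicle for 1, 3, 6 or 24 h. Equal volume of pro-luminescent DEVD substrate added, 30–60 min at RT with shaking, luminescence read. Expressed as fold over vehicle; Student's t test.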

COc1ccc(/C=C/CCCC[C@H](C)[C@H](O)[C@@H](O)[C@H]2NC(=O)CC3(O)NC(=O)CC3NC(=O)C[C@@H](O)CNC(=O)CN(C)C(=O)[C@@H](Cc3c(C(=O)O)[nH]c4ccccc34)NC(=O)CNC(=O)[C@H]2O)cc1 (some centres unmarked) [microsclerodermin A]
Endothelial tube formation (HUVEC cells): decreased tube formation
Change in expression, TLR-3 (TLR-3): No significant changes
Cytotoxicity in reporter cell line (in words) (A549 NFκB-luc cell line): little or no cytotoxicity
Increase in IL-8 production (IL-8): about 2.5 fold
Change in expression, TLR-1 (TLR-1): No significant changes
Change in expression, TRAIL [1]: No significant changes
Change in expression, IRAK (IRAK): No significant changes
Change in protein level, IKKα (IKKα): no changes at the protein level
Change in protein level, TNFAIP3 (TNFAIP3): no changes at the protein level
Levels of phosphorylated (active) NFκB p65 (pS529) [2]: significantly reduced
Apoptosis (TUNEL DNA fragmentation) (PANC-1): induced statistically significant apoptosis
Level of phosphorylated AKT [3]: increased
Level of phosphorylated Jun (phosphorylated Jun Ser73): statistically significantly upregulated
Level of phosphorylated cyclin D1 [4]: increased
Change in expression, phosphorylated Elk (phosphorylated Elk): No significant changes
Apoptosis (TUNEL DNA fragmentation) (BxPC-3): induced statistically significant apoptosis
Level of phosphorylated Fos [5]: statistically significantly upregulated
DNA fragmentation (TUNEL) (MIA PaCa2): not detected
Level of phosphorylated (inactive) GSK3β [6]: increased
Markers of apoptosis (MIA PaCa-2): no markers of apoptosis were seen
